≈ marks a conversion by molar mass, not a printed value.
Legend:
[1] = tested on: Staphylococcus aureus; assay: Antibacterial activity against Staphylococcus aureus MTCC 3160 after 24 hrs by broth microdilution method; type: functional; conditions: MTCC 3160, 24 h
Outline: (§1)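 Broth microdilution per NCCLS in Mueller-Hinton broth, inoculum 5 x 10^5 CFU/ml. Compounds dissolved in DMSO, twofold serial dilutions made in sterile distilled water. Incubated at 35°C for 24 h. MIC (µg/ml) taken as the lowest concentration with no visible turbidity by unaided eye. Ciprofloxacin as positive control. Three replicates, mean ± SD.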

[2] = tested on: Plasmodium falciparum; assay: Antimalarial activity against chloroquine-resistant Plasmodium falciparum RKL-9 schizont infected in RBC measured after 24 to 30 hrs hrs by giemsa staining based light microscopic method; type: functional
Outline: (§2)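 Asynchronous cultures synchronised to rings with 5% aqueous sorbitol, other stages removed by centrifugation; parasitemia about 1% in fresh washed RBCs. Compounds dissolved in DMSO, diluted in RPMI-1640, tested at several concentrations in triplicate; drug-free wells as control. Incubation 37°C in CO2 for 24-30 h until schizont maturation; methanol-fixed Giemsa smears counted under oil immersion; % inhibition, IC50 by probit; n=2.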

[3] = Selectivity index, ratio of IC50 for human HepG2 cells to IC50 for chloroquine-resistant Plasmodium falciparum RKL-9 schizont infected in RBC; type: toxicity; conditions: read-out: Ratio IC50
Outline: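 HepG2 in RPMI 1640 with 10% FCS, 5 x 10^2 cells/well, serial dilutions (DMSO stocks) added after 1 h; 7 days at 37°C, 5% CO2; MTT 4 h, formazan in ethanol, absorbance 570 nm; IC50 by non-linear regression, one experiment in duplicate. Index = HepG2 IC50 / RKL-9 antiplasmodial IC50.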

[4] = tested on: Plasmodium falciparum; assay: Antimalarial activity against chloroquine-sensitive Plasmodium falciparum MRC-2 schizont infected in RBC measured after 24 to 30 hrs hrs by giemsa staining based light microscopic method; type: functional; outline: as §2
[5] = Inhibition of beta-hematin formation assessed as reduction in acetate buffer-initiated hemozoin formation after 18 hrs by spectrophotometric method relative to control; parameters: concentration or dose not given beside the values; conditions: concentration not given here
Outline: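 Colorimetric β-hematin assay after Ncokazi and Egan. Haemin chloride in DMSO, with compounds at 0.12–5 molar equivalents to haemin and DMSO as control. Reaction started with acetate buffer pH 5.0 and run 18 h at 37°C. Pellet then washed with DMSO to remove unreacted haematin. % inhibition computed from test versus control absorbance. Duplicate determinations.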

[6] = tested on: Escherichia coli; assay: Antibacterial activity against Escherichia coli MTCC 51 after 24 hrs by broth microdilution method; type: functional; conditions: MTCC 51, 24 h; outline: as §1
[7] = tested on: Candida albicans; assay: Antifungal activity against Candida albicans MTCC 227 after 48 hrs by broth microdilution method; type: functional; conditions: MTCC 227, 48 h
Outline: (§3)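 Fungi grown in Sabouraud liquid medium, inoculum 0.5–2.5 x 10^3 CFU/ml. Broth microdilution per NCCLS using twofold serial dilutions in sterile water from DMSO solutions. Incubated at 35°C for 48 h. MIC (µg/ml) was the lowest concentration with no visible growth by eye. Fluconazole as positive control. Mean ± SD of three replicates.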

[8] = tested on: Aspergillus niger; assay: Antifungal activity against Aspergillus niger MTCC 8189 after 48 hrs by broth microdilution method; type: functional; conditions: MTCC 8189, 48 h; outline: as §3
[9] = tested on: Bacillus subtilis; assay: Antibacterial activity against Bacillus subtilis MTCC 121 after 24 hrs by broth microdilution method; type: functional; conditions: MTCC 121, 24 h; outline: as §1
[10] = tested on: Pseudomonas aeruginosa; assay: Antibacterial activity against Pseudomonas aeruginosa MTCC 741 after 24 hrs by broth microdilution method; type: functional; conditions: MTCC 741, 24 h; outline: as §1
[11] = tested on: HepG2; assay: Cytotoxicity against human HepG2 cells assessed as reduction in cell viability after 7 days by MTT assay; type: cell-based; conditions: HepG2, 168 h
Outline: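 HepG2 cells maintained in RPMI 1640 with 10% FCS. Seeded at 5 x 10^2 cells per well and pre-incubated 1 h at 37°C, 5% CO2. Serial dilutions from DMSO stocks added, with medium and DMSO solvent controls. Cells incubated seven days, then MTT (5 mg/ml) added for 4 h. Formazan dissolved in ethanol, A570 read. IC50 by non-linear regression of % growth against log concentration.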

Row | Structure (SMILES) | MIC [1] [µg/mL] | IC50 [2] [nM] | selectivity ratio [3] | IC50 [4] [nM] | inhibition [5] [%] | MIC [6] [µg/mL] | MIC [7] [µg/mL] | MIC [8] [µg/mL] | MIC [9] [µg/mL] | MIC [10] [µg/mL] | IC50 [11] [nM]
1 | COc1ccc(C2CC(c3ccc(O)cc3)=NN2C(=O)c2cccnc2)cc1 (configuration not stated) | 50 (≈ 134 µM) | 556 | 76.3 | 59 | 54 | 25 (≈ 67 µM) | 50 (≈ 134 µM) | 12.5 (≈ 33.5 µM) | 75 (≈ 201 µM) | 25 (≈ 67 µM) | 42400
2 | O=C(c1cccnc1)N1N=C(c2ccc(O)cc2)CC1c1ccc([N+](=O)[O-])cc1 (configuration not stated) | 6.5 (≈ 16.7 µM) | 2440 | 7.63 | 1570 | < 5 | 6.5 (≈ 16.7 µM) | 12.5 (≈ 32.2 µM) | 25 (≈ 64.4 µM) | 12.5 (≈ 32.2 µM) | 25 (≈ 64.4 µM) | 18600
3 | O=C(c1cccnc1)N1N=C(c2ccc(O)cc2)CC1c1ccc(Br)cc1 (configuration not stated) | 6.5 (≈ 15.4 µM) | 970 | 60.5 | 141 | 76 | 25 (≈ 59.2 µM) | 50 (≈ 118 µM) | 25 (≈ 59.2 µM) | 12.5 (≈ 29.6 µM) | 12.5 (≈ 29.6 µM) | 58700
4 | O=C(c1cccnc1)N1N=C(c2ccc(O)cc2)CC1c1ccc(F)cc1 (configuration not stated) | 12.5 (≈ 34.6 µM) | 2900 | 18.1 | 2500 | < 5 | 6.5 (≈ 18 µM) | 12.5 (≈ 34.6 µM) | 25 (≈ 69.2 µM) | 3.25 (≈ 8.99 µM) | 12.5 (≈ 34.6 µM) | 52400
5 | CCc1ccccc1C1CC(c2ccc(O)cc2)=NN1C(=O)c1cccnc1 (configuration not stated) | 50 (≈ 135 µM) | 471 | 75.1 | 81 | 53 | 12.5 (≈ 33.7 µM) | 100 (≈ 269 µM) | 50 (≈ 135 µM) | 50 (≈ 135 µM) | 25 (≈ 67.3 µM) | 35400
6 | CC(C)c1ccccc1C1CC(c2ccc(O)cc2)=NN1C(=O)c1cccnc1 (configuration not stated) | 25 (≈ 64.9 µM) | 1650 | 30.1 | 110 | 57 | 3.25 (≈ 8.43 µM) | 50 (≈ 130 µM) | 25 (≈ 64.9 µM) | 12.5 (≈ 32.4 µM) | 12.5 (≈ 32.4 µM) | 49700
7 | CCN(CC)CCCC(C)Nc1ccnc2cc(Cl)ccc12 (configuration not stated) |  |  |  |  | 87 |  |  |  |  |  | 
8 | CCCc1ccc(C2CC(c3ccc(O)cc3)=NN2C(=O)c2cccnc2)cc1 (configuration not stated) | 12.5 (≈ 32.4 µM) | 192 | 216 | 22 | 81 | 12.5 (≈ 32.4 µM) | 25 (≈ 64.9 µM) | 25 (≈ 64.9 µM) | 50 (≈ 130 µM) | 12.5 (≈ 32.4 µM) | 41600
9 | O=C(c1cccnc1)N1N=C(c2ccc(O)cc2)CC1c1ccccc1Cl (configuration not stated) | 75 (≈ 199 µM) | 2330 | 20.5 | 240 | 31 | 50 (≈ 132 µM) | 6.5 (≈ 17.2 µM) | 3.25 (≈ 8.6 µM) | 12.5 (≈ 33.1 µM) | 3.25 (≈ 8.6 µM) | 47700
10 | COc1ccc(C2CC(c3ccc(O)cc3)=NN2C(=O)c2cccnc2)cc1OC (configuration not stated) | 50 (≈ 124 µM) | 251 | 213 | 30 | 89 | 50 (≈ 124 µM) | 75 (≈ 186 µM) | 6.5 (≈ 16.1 µM) | 50 (≈ 124 µM) | 25 (≈ 62 µM) | 53600
11 | COc1ccc(OC)c(C2CC(c3ccc(O)cc3)=NN2C(=O)c2cccnc2)c1 (configuration not stated) | 25 (≈ 62 µM) | 330 | 172 | 40 | 71 | 25 (≈ 62 µM) | 75 (≈ 186 µM) | 12.5 (≈ 31 µM) | 25 (≈ 62 µM) | 12.5 (≈ 31 µM) | 56800
12 | CC(C)c1ccc(C2CC(c3ccc(O)cc3)=NN2C(=O)c2cccnc2)cc1 (configuration not stated) | 12.5 (≈ 32.4 µM) | 465 | 83.3 | 34 | 48 | 3.25 (≈ 8.43 µM) | 12.5 (≈ 32.4 µM) | 25 (≈ 64.9 µM) | 50 (≈ 130 µM) | 12.5 (≈ 32.4 µM) | 38700
13 | OC(Cn1cncn1)(Cn1cncn1)c1ccc(F)cc1F [FLUCONAZOLE] |  |  |  |  |  |  | 12.5 (≈ 40.8 µM) | 25 (≈ 81.6 µM) |  |  | 
14 | Cc1cc(C)c(C2CC(c3ccc(O)cc3)=NN2C(=O)c2cccnc2)c(C)c1 (configuration not stated) | 12.5 (≈ 32.4 µM) | 544 | 100 | 94 | 67 | 6.5 (≈ 16.9 µM) | 50 (≈ 130 µM) | 25 (≈ 64.9 µM) | 12.5 (≈ 32.4 µM) | 6.5 (≈ 16.9 µM) | 54500
15 | O=C(O)c1cn(C2CC2)c2cc(N3CCNCC3)c(F)cc2c1=O [CIPROFLOXACIN] |  | 401 |  |  |  | 12.5 (≈ 37.7 µM) |  |  | 25 (≈ 75.4 µM) |  | 27000
16 | CC(C)Oc1ccc(C2CC(c3ccc(O)cc3)=NN2C(=O)c2cccnc2)cc1 (configuration not stated) | 50 (≈ 125 µM) | 337 | 139 | 38 | 78 | 6.5 (≈ 16.2 µM) | 6.5 (≈ 16.2 µM) | 12.5 (≈ 31.1 µM) | 75 (≈ 187 µM) | 50 (≈ 125 µM) | 45400
17 | COc1ccc(C2CC(c3ccc(O)cc3)=NN2C(=O)c2cccnc2)cc1C (configuration not stated) | 25 (≈ 64.5 µM) | 779 | 57.5 | 63 | 66 | 12.5 (≈ 32.3 µM) | 50 (≈ 129 µM) | 25 (≈ 64.5 µM) | 25 (≈ 64.5 µM) | 6.5 (≈ 16.8 µM) | 44800
18 | O=C(c1cccnc1)N1N=C(c2ccc(O)cc2)CC1c1ccc(OCc2ccccc2)cc1 (configuration not stated) | 50 (≈ 111 µM) | 2550 | 4.48 | 214 | < 5 | 25 (≈ 55.6 µM) | 3.25 (≈ 7.23 µM) | 12.5 (≈ 27.8 µM) | 50 (≈ 111 µM) | 12.5 (≈ 27.8 µM) | 11400
